Results taken from ChEMBL document CHEMBL3271979, “Inhibition of solid tumors by nitrosoureas. 1. Lewis lung carcinoma” (1977).
Activity calls are given as the source filed them. No cut-off for these calls is given here.

Tests used:
[1] = Antitumor activity against mouse advanced Lewis lung carcinoma allografted in ip dosed BDF1 mouse assessed as increase in host lifespan administered as single dose on day 6 or 7 post-tumor implantation; format: functional
Method in brief: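 Advanced Lewis lung model: about 40 mg fragments implanted sc by trocar into BDF1 mice, and mice with tumors of about 400 mg (day 6-7) selected. Tumor weight from calipers, w = ab²/2. Agent given as one ip dose in distilled water or physiological saline. Nontumor-bearing mice received matching doses as toxicity controls.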

[2] = Antitumor activity against mouse advanced Lewis lung carcinoma allografted in BDF1 mouse assessed as increase in host life span at 37 mg/kg, ip administered as single dose on 7th day post-tumor implantation; format: functional; settings: route intraperitoneal
Method in brief: (§1)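 BDF1 mice (C57Blk/6 × DBA/2) implanted sc by trocar with about 40 mg Lewis lung tumor fragments from bacteriologically sterile donors. Advanced-disease groups held tumors of about 400 mg by day 6-7, sized by caliper (w = ab²/2). Single ip injection on day 7, in water or saline vehicle, at or below the LD10 in normal mice. Tumors measured at least twice weekly.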

[3] = Antitumor activity against mouse early Lewis lung carcinoma allografted in BDF1 mouse assessed as time delay in tumor growth at 26 mg/kg, ip administered as single dose on 1 or 2 days post-tumor implantation; format: functional; settings: route intraperitoneal
Method in brief: (§2)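 BDF1 mice (C57Blk/6 × DBA/2) implanted sc by trocar with ~40 mg Lewis lung tumor fragments from bacteriologically sterile donors. A single ip dose was given on day 1 or 2, as a solution or suspension in water or saline with suspending agent, at ≤0.5 ml. Tumors were measured by caliper at least twice weekly, with weight = ab²/2. Delay was taken as the days for the tumor to reach 1 g.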

Mus musculus [4] = test: Antitumor activity against mouse advanced Lewis lung carcinoma allografted in BDF1 mouse assessed as disease cure at 25 mg/kg, ip administered as single dose on 7th day post-tumor implantation measured for 80 days post-drug treatment; format: functional, organism-based; design: dose 25 mg/kg
Method in brief: (§3)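 BDF1 mice (C57Blk/6 × DBA/2) implanted sc by trocar with Lewis lung tumor fragments of about 40 mg, taken only from bacteriologically sterile donor tumors. Mice bearing tumors of about 400 mg (day 6-7) were selected. Each received a single ip dose on day 7, at or below the LD10 in normal mice. Groups were of 10 mice. Tumor weight was taken from calipers as w = ab²/2, measured at least twice weekly. Matched non-tumor mice served as toxicity controls.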

Mus musculus [5] = test: Antitumor activity against mouse advanced Lewis lung carcinoma allografted in BDF1 mouse assessed as complete regression of established tumor at 37 mg/kg, ip administered as single dose on 7th day post-tumor implantation; format: functional, organism-based; design: dose 37 mg/kg; method in brief: as §3
Mus musculus [6] = test: Antitumor activity against mouse advanced Lewis lung carcinoma allografted in BDF1 mouse assessed as complete regression of established tumor at 25 mg/kg, ip administered as single dose on 7th day post-tumor implantation; format: functional, organism-based; design: dose 25 mg/kg; method in brief: as §3
Mus musculus [7] = test: Antitumor activity against mouse advanced Lewis lung carcinoma allografted in BDF1 mouse assessed as disease cure at 37 mg/kg, ip administered as single dose on 7th day post-tumor implantation measured for 80 days post-drug treatment; format: functional, organism-based; design: dose 37 mg/kg; method in brief: as §3
[8] = Antitumor activity against mouse early Lewis lung carcinoma allografted in BDF1 mouse assessed as increase in host life span at 40 mg/kg, ip administered as single dose on 1 or 2 days post-tumor implantation; format: functional; settings: route intraperitoneal
Method in brief: (§4)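 BDF1 mice (C57Blk/6 × DBA/2) implanted sc by trocar with ~40 mg Lewis lung tumor fragments from bacteriologically sterile donor tumors. Single ip dose on day 1 or 2, as a solution or suspension in water (CMC or gum acacia) or saline (HPC or Tween 80). Read-out is […]. Same-dose toxicity controls were run in nontumor-bearing mice.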

Mus musculus [9] = test: Antitumor activity against mouse advanced Lewis lung carcinoma allografted in BDF1 mouse assessed as disease cure at 16 mg/kg, ip administered as single dose on 7th day post-tumor implantation measured for 80 days post-drug treatment; format: functional, organism-based; design: dose 16 mg/kg; method in brief: as §3
[10] = Antitumor activity against mouse advanced Lewis lung carcinoma allografted in BDF1 mouse assessed as increase in host life span at 25 mg/kg, ip administered as single dose on 7th day post-tumor implantation; format: functional; settings: route intraperitoneal; method in brief: as §1
[11] = Antitumor activity against mouse early Lewis lung carcinoma allografted in BDF1 mouse assessed as time delay in tumor growth at 60 mg/kg, ip administered as single dose on 1 or 2 days post-tumor implantation; format: functional; settings: route intraperitoneal; method in brief: as §2
Mus musculus [12] = test: Antitumor activity against mouse advanced Lewis lung carcinoma allografted in ip dosed BDF1 mouse assessed as disease cure administered as single dose on day 6 or 7 post-tumor implantation; format: functional, organism-based; method in brief: as §3
[13] = Antitumor activity against mouse advanced Lewis lung carcinoma allografted in BDF1 mouse assessed as increase in host life span at 16 mg/kg, ip administered as single dose on 7th day post-tumor implantation; format: functional; settings: route intraperitoneal; method in brief: as §1
[14] = Antitumor activity against mouse early Lewis lung carcinoma allografted in BDF1 mouse assessed as increase in host life span at 60 mg/kg, ip administered as single dose on 1 or 2 days post-tumor implantation; format: functional; settings: route intraperitoneal; method in brief: as §4
[15] = Antitumor activity against mouse early Lewis lung carcinoma allografted in BDF1 mouse assessed as increase in host life span at 26 mg/kg, ip administered as single dose on 1 or 2 days post-tumor implantation; format: functional; settings: route intraperitoneal; method in brief: as §4
Mus musculus [16] = test: Antitumor activity against mouse advanced Lewis lung carcinoma allografted in BDF1 mouse assessed as complete regression of established tumor at 16 mg/kg, ip administered as single dose on 7th day post-tumor implantation; format: functional, organism-based; design: dose 16 mg/kg; method in brief: as §3
Mus musculus [17] = test: Antitumor activity against mouse advanced Lewis lung carcinoma allografted in ip dosed BDF1 mouse assessed as complete regression of established tumor administered as single dose on day 6 or 7 post-tumor implantation; format: functional, organism-based; method in brief: as §3
[18] = Antitumor activity against mouse early Lewis lung carcinoma allografted in BDF1 mouse assessed as time delay in tumor growth at 40 mg/kg, ip administered as single dose on 1 or 2 days post-tumor implantation; format: functional; settings: route intraperitoneal; method in brief: as §2
[19] = Antitumor activity against mouse advanced Lewis lung carcinoma allografted in BDF1 mouse assessed as increase in host life span at 36 mg/kg, ip administered as single dose on 7th day post-tumor implantation; format: functional; settings: route intraperitoneal; method in brief: as §1
Mus musculus [20] = test: Antitumor activity against mouse advanced Lewis lung carcinoma allografted in BDF1 mouse assessed as disease cure at 54 mg/kg, ip administered as single dose on 7th day post-tumor implantation measured for 80 days post-drug treatment; format: functional, organism-based; design: dose 54 mg/kg; method in brief: as §3
[21] = Antitumor activity against mouse advanced Lewis lung carcinoma allografted in BDF1 mouse assessed as increase in host life span at 54 mg/kg, ip administered as single dose on 7th day post-tumor implantation; format: functional; settings: route intraperitoneal; method in brief: as §1
Mus musculus [22] = test: Antitumor activity against mouse advanced Lewis lung carcinoma allografted in BDF1 mouse assessed as disease cure at 36 mg/kg, ip administered as single dose on 7th day post-tumor implantation measured for 80 days post-drug treatment; format: functional, organism-based; design: dose 36 mg/kg; method in brief: as §3
[23] = Ratio of ED50 for antitumor activity against mouse L1210 cells allografted in ip dosed mouse to LD10 for mouse
[24] = Antitumor activity against mouse advanced Lewis lung carcinoma allografted in BDF1 mouse assessed as increase in host life span at 20 mg/kg, ip administered as single dose on 7th day post-tumor implantation; format: functional; settings: route intraperitoneal; method in brief: as §1
Mus musculus [25] = test: Antitumor activity against mouse advanced Lewis lung carcinoma allografted in BDF1 mouse assessed as disease cure at 20 mg/kg, ip administered as single dose on 7th day post-tumor implantation measured for 80 days post-drug treatment; format: functional, organism-based; design: dose 20 mg/kg; method in brief: as §3
[26] = Antitumor activity against mouse early Lewis lung carcinoma allografted in BDF1 mouse assessed as time delay in tumor growth at 13 mg/kg, ip administered as single dose on 1 or 2 days post-tumor implantation; format: functional; settings: route intraperitoneal
Method in brief: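 Sc trocar implants of about 40 mg Lewis lung fragments in BDF1 mice. A single ip injection was given on day 1 or 2, in water or physiological saline, at ≤0.5 ml. Tumor size came from caliper length and width as w = ab²/2, measured at least twice weekly. Growth delay is the extra days taken to reach 1 g, compared with untreated controls.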

[27] = Antitumor activity against mouse early Lewis lung carcinoma allografted in BDF1 mouse assessed as increase in host life span at 13 mg/kg, ip administered as single dose on 1 or 2 days post-tumor implantation; format: functional; settings: route intraperitoneal
Method in brief: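 Early disease: BDF1 mice carrying sc trocar implants of about 40 mg Lewis lung fragments. One ip dose given on day 1 or 2 after implant, in distilled water or saline, at ≤0.5 ml. Endpoints were % increase in life-span of dying animals and delay in days for the primary tumor to reach 1 g. Untreated controls served as reference.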

[28] = (§5) Antitumor activity against mouse early Lewis lung carcinoma allografted in ip dosed BDF1 mouse assessed as disease cure administered as single dose on 1 or 2 days post-tumor implantation measured for 80 days post-drug treatment; format: functional
Method in brief: (§6)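 BDF1 mice implanted sc by trocar with ~40 mg Lewis lung fragments from sterile donor tumors. A single ip dose was given on day 1 or 2 after implant, in water or saline vehicle. Cures were scored in animals observed for at least 80 days after treatment. Drug-toxicity controls were matched non-tumor-bearing mice monitored for body weight and deaths.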

[29] = Antitumor activity against mouse early Lewis lung carcinoma allografted in BDF1 mouse assessed as increase in host life span at 20 mg/kg, ip administered as single dose on 1 or 2 days post-tumor implantation; format: functional; settings: route intraperitoneal; method in brief: as §4
Mus musculus [30] = test: Antitumor activity against mouse advanced Lewis lung carcinoma allografted in BDF1 mouse assessed as disease cure at 30 mg/kg, ip administered as single dose on 7th day post-tumor implantation measured for 80 days post-drug treatment; format: functional, organism-based; design: dose 30 mg/kg; method in brief: as §3
[31] = Antitumor activity against mouse advanced Lewis lung carcinoma allografted in BDF1 mouse assessed as increase in host life span at 30 mg/kg, ip administered as single dose on 7th day post-tumor implantation; format: functional; settings: route intraperitoneal; method in brief: as §1
[32] = Antitumor activity against mouse advanced Lewis lung carcinoma allografted in BDF1 mouse assessed as increase in host life span at 144 mg/kg, ip administered as single dose on 7th day post-tumor implantation; format: functional; settings: route intraperitoneal; method in brief: as §1
Mus musculus [33] = test: Antitumor activity against mouse early Lewis lung carcinoma allografted in ip dosed BDF1 mouse administered as single dose on 1 or 2 days post-tumor implantation measured for 80 days post-drug treatment; format: functional, organism-based; method in brief: as §6
Mus musculus [34] = test: Antitumor activity against mouse advanced Lewis lung carcinoma allografted in BDF1 mouse assessed as disease cure at 144 mg/kg, ip administered as single dose on 7th day post-tumor implantation measured for 80 days post-drug treatment; format: functional, organism-based; design: dose 144 mg/kg; method in brief: as §3
Mus musculus [35] = test: as §5; format: functional; method in brief: as §6

CO[C@H]1CC[C@H](NC(=O)N(CCCl)N=O)CC1
ILS [1]: >25% | ILS at 37 mg/kg [2]: 29% | Time [3]: 0 days | Activity (Mus musculus [4]): inactive | inhibition (Mus musculus [5]): inactive | inhibition (Mus musculus [6]): inactive | Activity (Mus musculus [7]): inactive | ILS at 40 mg/kg [8]: 0% | Activity (Mus musculus [9]): inactive | ILS at 25 mg/kg [10]: 29% | Time [11]: 9.5 days | Activity (Mus musculus [12]): inactive | ILS at 16 mg/kg [13]: 20% | ILS at 60 mg/kg [14]: 18% | ILS at 26 mg/kg [15]: 18% | inhibition (Mus musculus [16]): inactive | inhibition (Mus musculus [17]): inactive | Time [18]: 2 days

COC(=O)[C@H]1CC[C@@H](NC(=O)N(CCCl)N=O)CC1
ILS at 36 mg/kg [19]: 120% | Activity (Mus musculus [12]): inactive | Activity (Mus musculus [20]): inactive | ILS at 54 mg/kg [21]: 100% | Activity (Mus musculus [22]): inactive | inhibition (Mus musculus [17]): Active

O=NN(CCCl)C(=O)N[C@H]1CC[C@@H](C(=O)O)CC1
Ratio [23]: 0.6 | ILS at 20 mg/kg [24]: 90% | Activity (Mus musculus [25]): inactive | Time [26]: 23 days | Activity (Mus musculus [12]): inactive | ILS at 13 mg/kg [27]: 35% | Activity [28]: >50% | ILS at 20 mg/kg [29]: 0% | inhibition (Mus musculus [17]): Active | Activity (Mus musculus [30]): inactive | ILS at 30 mg/kg [31]: 79%

O=NN(CCCl)C(=O)NC1C2CC3CC(C2)CC1C3 (configuration not stated)
ILS at 144 mg/kg [32]: 19% | Activity (Mus musculus [33]): inactive | Ratio [23]: 0.6 | Activity (Mus musculus [34]): inactive | Activity (Mus musculus [12]): inactive | Activity (Mus musculus [35]): inactive | inhibition (Mus musculus [17]): Active
